A selection: hits, their analogues and other compounds. The true share with any hit is near 4.9%.
PHOSPHO1 inh: inhibitors of human PHOSPHO1 phosphatase; Q8TCT1; recombinant PHOSPHO1, absorbance phosphatase assay; inhibition, % at 13.3 µM; 1.1% of 290,000 active; in the data active = inhibition above about 60%
Target sequence (Q8TCT1 whole entry, looked up): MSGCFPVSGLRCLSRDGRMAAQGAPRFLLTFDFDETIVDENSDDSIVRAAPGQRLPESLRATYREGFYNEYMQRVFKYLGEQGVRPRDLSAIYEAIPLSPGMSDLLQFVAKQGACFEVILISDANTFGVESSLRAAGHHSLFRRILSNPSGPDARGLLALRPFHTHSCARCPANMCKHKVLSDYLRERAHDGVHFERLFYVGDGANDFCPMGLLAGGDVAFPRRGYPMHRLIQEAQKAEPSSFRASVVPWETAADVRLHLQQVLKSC
HSF-1 act: increases HSF-1 driven luciferase reporter signal | activation, % at 9 µM | NIH3T3-HGL HSF-1 luciferase reporter, MG132, 8 h; 100% = twice DMSO control signal | 1.7% of 300,000 active;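 active = mean replicate activation of at least 50% with a set share of replicates each reaching 50%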;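 also: 0% = median of the neutral control wells and 100% = twice that signal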
Lipid droplet: modulators of hepatic lipid droplet formation | AML12 mouse hepatocytes, oleate lipid droplets, BODIPY imaging | inhibition, % at 6.5 µM | 0.4% of 240,000 active;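 active = lipid droplet intensity inhibited by at least 50%, with more than 500 cells counted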
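Assay system: AML12 mouse liver cells | Compound dosing: One dose, 6.5 µM compound | Read-out basis: Droplet intensity reduction, % inhibition | Measured by: Fluorescence imaging, 20x objective, two fields per well | Schedule: Overnight treatment with compound plus oleate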
CHT inh: inhibitors of human choline transporter CHT | Q9GZV3 | 0.86% of 310,000 active | B-score at 10 µM | CHT-expressing cells, membrane potential dye, choline response; stronger effect = lower value | AID 488975;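 active = B-score over 3 SD under the library average, and starting fluorescence ratio not unusually high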;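 also: choline stimulus applied at its EC90 after an EC20 pre-addition; B-score computed on integrated fluorescence ratio after choline addition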
HSF1 inhib: HSF1 inhibition; activity change, negative = inhibition, % at 7.5 µM (by protocol); NIH3T3-HGL HSE-luciferase, MG132-induced, luminescence 8 h; stronger effect = lower value; 0.77% of 300,000 active;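 active = more than half of replicate wells show activity change below -50%, luminescence cut by over half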;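 also: luciferase reports HSF-1 transcriptional activity via heat shock element; 0% = median of DMSO wells and -100% = zero luminescence signal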
CHT PAM: allosteric activators of human choline transporter CHT. Q9GZV3. CHT-expressing cells, membrane potential dye, choline EC20; stronger effect = higher value; LV-AA mutant CHT in HEK293 cells. B-score at 10 µM. 0.49% of 310,000 active;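 active = initial fluorescence not abnormally high and integrated response B-score, plate-corrected, over 3 SD above library mean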
CHT inh conf: human CHT inhibition, confirmatory screen. 70% of 2,400 active. CHT-expressing cells, choline membrane potential dye; LV-to-AA substituted CHT, HEK293 cells. shares compounds with CHT inh. CHT activity remaining % of control (stronger effect = lower value), % at 10 µM;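 active = choline transporter activity left, mean of duplicates at 10 µM, below buffer-only control mean minus 3 SD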;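 also: depolarization triggered by choline at its EC90 following an EC20 pre-addition; 0% = hemicholinium-3 full block and 100% = buffer-only control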
HEK293 MPD ctr: CHT inhibitor counter-screen hit in parental HEK293 cells. shares compounds with CHT inh. membrane potential dye, choline response; active = decrease or increase beyond buffer ±3SD. membrane potential ratio readout (active if shifted either direction beyond buffer ±3SD; no single direction) at 10 µM. 4% of 2,400 active. AID 493222;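 also: parental cells lack the transporter so any hit is non-specific; ratio is peak minus trough fluorescence over baseline after EC90 choline challenge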
* hit, by the source's call.

What do the screens show for `O=C(NNC(=O)c1ccccc1)C(=O)N1CCCCC1`?
PHOSPHO1 inh: -1; HSF-1 act: -18; CHT inh: inactive; HSF1 inhib: -9; CHT PAM: inactive

How did c1ccc(CCc2nn3c(Cc4ccccc4)nnc3s2)cc1 do in these assays?
PHOSPHO1 inh: 17; HSF-1 act: -2; Lipid droplet: -10; CHT inh: -5.4*; HSF1 inhib: -7; CHT PAM: inactive; CHT inh conf: 56%*; HEK293 MPD ctr: inactive

What do the screens show for `Cc1cc(C)n2nc(SCc3cccc(S(=O)(=O)N(C)C)c3)nc2n1`?
PHOSPHO1 inh: 31; HSF-1 act: 11; Lipid droplet: -19; CHT inh: -5.3*; HSF1 inhib: -9; CHT PAM: inactive; CHT inh conf: 68%*; HEK293 MPD ctr: inactive

How did CCCOc1cc(N)ccc1C(=O)OCCN(CC)CC do in these assays?
CHT inh: inactive; CHT PAM: inactive

How did O=C(O)CCN1C(=O)CC(N2C(=O)/C(=C/c3ccc(Cl)cc3)SC2=S)C1=O (configuration not stated) do in these assays?
PHOSPHO1 inh: 0; HSF-1 act: 27; Lipid droplet: -6; CHT inh: -6.2*; HSF1 inhib: -4; CHT PAM: inactive; CHT inh conf: 58%*; HEK293 MPD ctr: inactive

Results for S=c1[nH]nc(-c2ccco2)n1/N=C/c1cccc(Cl)c1 ?
PHOSPHO1 inh: -12; HSF-1 act: -8; Lipid droplet: -1; CHT inh: inactive; HSF1 inhib: -7; CHT PAM: inactive

Results for COc1cccc(-c2ccc(NC(=O)C3CCCN(Cc4cnc(C)s4)C3)cc2)c1 (configuration not stated) ?
PHOSPHO1 inh: 6; HSF-1 act: -2; Lipid droplet: -9; CHT inh: inactive; HSF1 inhib: 5; CHT PAM: inactive

How did CCN(C(=O)COC(=O)CNC(=O)c1ccc(F)cc1)C1CCS(=O)(=O)C1 (configuration not stated) do in these assays?
PHOSPHO1 inh: 28; HSF-1 act: 6; Lipid droplet: 7; CHT inh: inactive; HSF1 inhib: -5; CHT PAM: inactive

Results for CCOC(=O)Cc1csc(NS(=O)(=O)c2ccc3c4c(cccc24)C(=O)N3CC)n1 ?
PHOSPHO1 inh: 20; HSF-1 act: 2; CHT inh: -5*; HSF1 inhib: 5; CHT PAM: inactive; CHT inh conf: 46%*; HEK293 MPD ctr: inactive

Results for Cc1ccc(N(C(=O)CNC(=O)c2ccco2)C(C(=O)NC2CCCCC2)c2cccnc2)c(C)c1 (configuration not stated) ?
PHOSPHO1 inh: 19; HSF-1 act: 37; Lipid droplet: -8; CHT inh: inactive; HSF1 inhib: 8; CHT PAM: inactive

How did O=C(c1ccco1)N1CCN(C(c2cccs2)c2nnnn2C2CCCC2)CC1 (configuration not stated) do in these assays?
PHOSPHO1 inh: 42; HSF-1 act: -2; Lipid droplet: 6; CHT inh: -7.8*; HSF1 inhib: 2; CHT PAM: inactive; CHT inh conf: inactive; HEK293 MPD ctr: inactive

What do the screens show for `CCC(C(=O)NC(C)(C)C)N(Cc1ccccc1Cl)C(=O)c1snc(C(N)=O)c1N` (configuration not stated)?
PHOSPHO1 inh: 30; HSF-1 act: 16; Lipid droplet: -39; CHT inh: inactive; HSF1 inhib: 11; CHT PAM: inactive

What do the screens show for `COc1ccc(CN(C(=O)c2cccs2)C(C(=O)NC2CCCCC2)c2ccc3ncccc3c2)cc1` (configuration not stated)?
PHOSPHO1 inh: 33; HSF-1 act: 23; CHT inh: -8.1*; HSF1 inhib: 2; CHT PAM: inactive; CHT inh conf: 43%*; HEK293 MPD ctr: inactive

What do the screens show for `N#C/C(=C\c1ccc(OCc2ccc(C(=O)O)cc2)cc1)C(=O)NCc1ccccc1`?
PHOSPHO1 inh: 14; HSF-1 act: -9; Lipid droplet: 0; CHT inh: inactive; HSF1 inhib: 2; CHT PAM: inactive

Results for COc1ccc(NC(=O)Cn2c(C(C)C)nc(C)cc2=O)cc1Cl ?
PHOSPHO1 inh: 4; HSF-1 act: 7; Lipid droplet: 0; CHT inh: inactive; HSF1 inhib: -5; CHT PAM: inactive

What do the screens show for `O=C(Nc1ccc(S(=O)(=O)NC2=NCCCCC2)cc1)C1COc2ccccc2O1` (configuration not stated)?
PHOSPHO1 inh: 20; HSF-1 act: -43; Lipid droplet: 17; CHT inh: -5.1*; HSF1 inhib: -31; CHT PAM: inactive; CHT inh conf: 40%*; HEK293 MPD ctr: inactive

What do the screens show for `COc1ccccc1NC(=O)C1CCCN(c2nc(C)cc(C)n2)C1` (configuration not stated)?
PHOSPHO1 inh: 3; HSF-1 act: 5; Lipid droplet: -6; CHT inh: -5.7*; HSF1 inhib: -1; CHT PAM: inactive; CHT inh conf: inactive; HEK293 MPD ctr: inactive

Results for CCNCc1cc(Br)c(OCC(=O)Nc2ccccc2)c(OC)c1 ?
PHOSPHO1 inh: -4; HSF-1 act: -6; Lipid droplet: -6; CHT inh: inactive; HSF1 inhib: -1; CHT PAM: inactive

How did CN1C(=O)CS(=O)c2ccc(C(=O)NC3CC3)cc21 (configuration not stated) do in these assays?
PHOSPHO1 inh: 28; HSF-1 act: 8; CHT inh: inactive; HSF1 inhib: -2; CHT PAM: inactive

Results for COc1cccc(C(=O)Nc2ccc(S(=O)(=O)Nc3cc(C)nc(C)n3)cc2)c1 ?
PHOSPHO1 inh: 22; HSF-1 act: -9; Lipid droplet: 5; CHT inh: inactive; HSF1 inhib: 2; CHT PAM: inactive

What do the screens show for `CCn1c(SCc2ccccc2)nnc1-c1ccc(S(=O)(=O)N2CCCCC2)cc1`?
PHOSPHO1 inh: 38; HSF-1 act: -1; CHT inh: -5.9*; HSF1 inhib: -7; CHT PAM: inactive; CHT inh conf: inactive; HEK293 MPD ctr: inactive

Results for CCCNC(=O)c1ccccc1NC(=O)C1=CSCCO1 ?
PHOSPHO1 inh: 32; HSF-1 act: -6; Lipid droplet: 5; CHT inh: inactive; HSF1 inhib: 4; CHT PAM: inactive

What do the screens show for `C/C(=N/OCC(=O)Nc1ccc(C)cc1C)c1cccs1`?
PHOSPHO1 inh: 8; HSF-1 act: 11; Lipid droplet: -1; CHT inh: inactive; HSF1 inhib: -4; CHT PAM: inactive

Screens as filed in PubChem.
